In general, Km refers to the substrate concentration at which the rate is half of its maximum. What is called Vmax is the rate approached at saturating substrate.

In data set [1] the test system is Liver microsome. Briefly: Drug metabolism in human liver microsomes assessed as N'-glucuronide-triclocarban formation incubated for 5 mins prior to UDPGA addition measured after 5 to 30 mins by LC-UV analysis. The class given is ADME. Summed up: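 Pooled human kidney or liver microsomes (liver: 25 mixed-gender donors), 5 µg protein, in 200 µL 100 mM potassium phosphate pH 7.4. Alamethicin pre-treated on ice 15 min. Final 10 µM TCC (2% DMSO), with 10 mM MgCl2 and 10 mM saccharolactone, preincubated 5 min at 37 °C. Started with UDPGA (20 mM stock). Sampled at 5, 10, 15 and 30 min into ACN containing 1 µM DCC internal standard.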
Background: Liver microsomes are vesicles of endoplasmic reticulum, rich in cytochrome P450 enzymes.

Data set [2] in a line: Drug excretion in Sprague-Dawley rat urine assessed as 6-O-glucuronide-triclocarban formation at 1 mg/kg, po by LC-MS analysis. The class given is ADME, organism-based. The following applies: in vivo. On the set-up: dose 1 mg/kg, route oral.
The nature of data set [3]: Drug metabolism in human intestine microsomes assessed as N'-glucuronide-triclocarban formation incubated for 5 mins prior to UDPGA addition measured after 5 to 30 mins by LC-UV analysis. The class given is ADME. Summed up: (§1)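 Microsomes or UGT Supersomes (5 µg protein) were held 15 min on ice with alamethicin in 100 mM potassium phosphate pH 7.4. TCC was added at 10 µM (2% DMSO) with 10 mM MgCl2 and 10 mM saccharolactone, pre-warmed 5 min at 37 °C, then started with UDPGA. Samples at 5, 10, 15 and 30 min were quenched in ACN. Product was read by LC-UV at 265 nm; rate came from regression over time, three incubations.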

The target in data set [4] is T1, UDP-glucuronosyltransferase 2B17 (Homo sapiens, UniProt O75795).
T1 sequence (O75795 whole entry): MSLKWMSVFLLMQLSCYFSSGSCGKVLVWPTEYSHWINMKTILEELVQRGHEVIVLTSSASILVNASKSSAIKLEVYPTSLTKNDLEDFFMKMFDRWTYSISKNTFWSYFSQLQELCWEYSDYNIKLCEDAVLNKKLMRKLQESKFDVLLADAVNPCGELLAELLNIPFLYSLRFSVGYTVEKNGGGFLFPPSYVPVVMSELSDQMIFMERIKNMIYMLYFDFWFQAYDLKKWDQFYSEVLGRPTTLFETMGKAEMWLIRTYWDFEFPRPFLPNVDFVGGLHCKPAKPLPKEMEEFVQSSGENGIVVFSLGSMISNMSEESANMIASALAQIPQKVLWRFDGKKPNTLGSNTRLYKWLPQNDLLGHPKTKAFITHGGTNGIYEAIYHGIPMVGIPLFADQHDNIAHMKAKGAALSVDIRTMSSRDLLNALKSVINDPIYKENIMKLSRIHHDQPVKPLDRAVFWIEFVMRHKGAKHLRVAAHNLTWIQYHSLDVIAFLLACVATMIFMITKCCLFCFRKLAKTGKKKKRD
Kind of data set: Drug metabolism assessed as human UGT2B17-mediated N'-glucuronide-triclocarban formation expressed in baculovirus infected insect sf9 cells incubated for 5 mins prior to UDPGA addition measured after 5 to 30 mins by LC-UV analysis. The class given is ADME. Summed up:
as §1

In data set [5] the target is T2, UDP-glucuronosyltransferase 1A10 (Homo sapiens, UniProt Q9HAW8).
T2 sequence (Q9HAW8 whole entry): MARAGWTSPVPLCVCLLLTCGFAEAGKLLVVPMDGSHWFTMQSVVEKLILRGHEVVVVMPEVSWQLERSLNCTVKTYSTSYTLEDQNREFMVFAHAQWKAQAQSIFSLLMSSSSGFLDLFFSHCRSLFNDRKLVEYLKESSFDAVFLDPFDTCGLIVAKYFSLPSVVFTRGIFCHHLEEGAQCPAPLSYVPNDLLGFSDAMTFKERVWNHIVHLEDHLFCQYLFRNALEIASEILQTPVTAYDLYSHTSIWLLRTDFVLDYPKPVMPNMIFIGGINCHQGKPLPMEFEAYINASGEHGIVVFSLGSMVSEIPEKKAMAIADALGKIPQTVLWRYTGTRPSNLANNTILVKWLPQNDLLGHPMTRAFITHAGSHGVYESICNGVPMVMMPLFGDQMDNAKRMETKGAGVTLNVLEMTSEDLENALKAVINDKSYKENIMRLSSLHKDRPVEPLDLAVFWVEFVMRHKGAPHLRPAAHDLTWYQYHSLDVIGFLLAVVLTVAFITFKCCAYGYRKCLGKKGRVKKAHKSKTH
Briefly: Drug metabolism assessed as human UGT1A10-mediated N-glucuronide-triclocarban formation expressed in baculovirus infected insect sf9 cells incubated for 5 mins prior to UDPGA addition measured after 5 to 30 mins by LC-UV analysis. The class given is ADME. Summed up:
as §1

A short description of data set [6]: Drug metabolism in B6C3F1 mouse liver microsomes assessed as N-glucuronide-triclocarban formation incubated for 5 mins prior to UDPGA addition measured after 30 mins by LC-UV-ESI-MS/MS analysis. The class given is ADME. The settings on record: 0.5 h. Summed up:
(§2)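 TCC was incubated at 10 µM (2% DMSO) in 100 mM phosphate pH 7.4 with alamethicin-treated microsomes or Supersomes, 10 mM MgCl2 and 10 mM saccharolactone. After 5 min pre-incubation at 37 °C, UDPGA was added to start the reaction. Protein was raised up to 2 mg/mL. Samples were quenched in ACN with 1 µM DCC internal standard, centrifuged, and N-glucuronides detected by LC-ESI-MS/MS in SRM mode.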

The nature of data set [7]: Drug metabolism in cynomolgus monkey liver microsomes assessed as N'-glucuronide-triclocarban formation incubated for 5 mins prior to UDPGA addition measured after 30 mins by LC-UV-ESI-MS/MS analysis. The class given is ADME, Macaca fascicularis. The settings on record: 0.5 h. Summed up: as §2
A short description of data set [8]: Drug excretion in monkey urine. The settings on record: rhesus monkey, read-out: Drug excretion. The class given is ADME, tissue-based, Macaca mulatta.
A further data set concerns Liver. Kind of data set: Intrinsic clearance in B6C3F1 mouse liver microsomes after 30 mins by LC-ESI-MS analysis. The class given is ADME. The following applies: 0.5 h. Summed up: (§3)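 2'-OH-TCC at 0.2, 0.5, 1, 2, 3, 5, 10 and 50 µM incubated with liver microsomes (alamethicin, MgCl2, saccharolactone, UDPGA; 37 °C), sampled at 5, 10, 15 and 30 min. Samples ≥5 µM diluted 1:9 in ACN; LC-ESI-MS. KM and vmax fitted from rate vs concentration; intrinsic clearance derived from these; mean and SD of three.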

The test system of data set [9] is Liver microsome. Kind of data set: Intrinsic clearance in human liver microsomes after 30 mins by LC-ESI-MS analysis. The class given is ADME. The settings on record: 0.5 h. Summed up: as §3
A short description of data set [10]: Drug metabolism in B6C3F1 mouse liver microsomes after 30 mins by LC-ESI-MS analysis. It counts as ADME. Summed up: as §3
The test system of data set [11] is Liver microsome. Briefly: Drug metabolism in Sprague-Dawley rat liver microsomes assessed as retention time at 10 uM by LC-UV-MS method in presence of UDPGA. It counts as ADME.

As to `O=C(Nc1ccc(Cl)cc1)Nc1ccc(Cl)c(Cl)c1` [TRICLOCARBAN], the Drug metabolism result in the data set on Liver microsome [1] was “metabolite_not_detected”; in data set [3], “metabolite_not_detected”; in [4] it was “metabolite_not_detected”; in [5], “metabolite_not_detected”; in data set [6] it was “metabolite_detected”; in data set [7], “metabolite_detected”. The Drug excretion result in [2] is recorded as “metabolite_detected”. In addition, in data set [8], the dose excreted was determined as 25%.
On to `O=C(Nc1ccc(Cl)c(Cl)c1)Nc1ccc(Cl)cc1O`, for which the results for the CLH in the data set with Liver and in the data set on Liver microsome [9] were 1450 µL/min/mg and 1740 µL/min/mg, respectively. Also, the Km at 0.5 h in data set [10] (B6C3F1, mouse, liver microsomes) was determined as 2.46 µM. Besides, the Vmax in data set [10] (mouse, microsomes, 0.5 h) is 1.45 nmol/min/mg.
As for `O=C(Nc1ccc(Cl)c(O)c1)Nc1ccc(Cl)c(Cl)c1`, the Retention_time in the data set with Liver microsome [11] is reported as 2.26 min.
